Assay results reported in ChEMBL document CHEMBL4017532, “Multifunctional Hybrid Compounds Derived from 2-(2,5-Dioxopyrrolidin-1-yl)-3-methoxypropanamides with Anticonvulsant and Antinociceptive Properties” (J Med Chem, 2017).

How the values were obtained:
Mus musculus [1] = assay: Anticonvulsant activity in ip dosed Albino Swiss CD-1 mouse assessed as protection against maximal electroshock-induced seizures pretreated up to 2 hrs followed by 50 Hz current induction for […] measured at time to peak effect; type: functional; settings: Swiss CD-1, ip
Mus musculus [2] = assay: Anticonvulsant activity in Albino Swiss CD-1 mouse assessed as protection against maximal electroshock-induced seizures by measuring time to peak effect at 100 mg/kg, ip pretreated up to 2 hrs followed by 50 Hz current induction for […]; type: functional
Mus musculus [3] = assay: Anticonvulsant activity in ip dosed Albino Swiss CD-1 mouse assessed as protection against 32 mA current-induced seizure treated up to 2 hrs prior to 6-Hz current induction measured at time to peak effect; type: functional; settings: Swiss CD-1, ip
[4] = Neurotoxicity in ip dosed Albino Swiss CD-1 mouse assessed as induction of motor impairment measured up to 60 secs by chimney test; type: toxicity, organism-based; settings: in vivo
Method in brief: (§1)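 Acute neurological toxicity after ip dosing (1% Tween 80 suspension) was assessed in the mouse chimney test. TD50 with 95% confidence limits was derived by probit analysis. Protective index is TD50 from the chimney test divided by ED50 from the MES, scPTZ or 6 Hz test.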

Mus musculus [5] = assay: Protection index, ratio of TD50 for neurotoxicity in ip dosed Albino Swiss CD-1 mouse to ED50 for ip dosed Albino Swiss CD-1 mouse model of 6 Hz-induced siezures; method in brief: as §1
Mus musculus [6] = assay: Anticonvulsant activity in Albino Swiss CD-1 mouse assessed as protection against 6 Hz current-induced seizure at 100 mg/kg, ip pretreated up to 2 hrs followed by 6 Hz current induction for 3 secs relative to control; type: functional
Mus musculus [7] = assay: Anticonvulsant activity in Albino Swiss CD-1 mouse assessed as protection against maximal electroshock-induced seizures at 100 mg/kg, ip pretreated up to 2 hrs followed by 50 Hz current induction for […] relative to control; type: functional
[8] = Retention time of the compound by LC-MS method
Mus musculus [9] = assay: Protection index, ratio of TD50 for neurotoxicity in ip dosed Albino Swiss CD-1 mouse to ED50 for ip dosed maximal electroshock induced seizure Albino Swiss CD-1 mouse; method in brief: as §1
Cytochrome P450 3A4 = Cytochrome P450 3A4 (Homo sapiens, UniProt P08684); assay: Inhibition of human CYP3A4 assessed as reduction in luciferin-PPXE conversion to D-luciferin at 12.5 to 25 uM by luminescence assay; type: ADME
Method in brief: (§2)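 P450-Glo luminescence assays used recombinant human CYP3A4 or CYP2D6 with conversion of luciferin-PPXE to D-luciferin. Ketoconazole (CYP3A4) and quinidine (CYP2D6) served as reference inhibitors.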

Mus musculus [10] = assay: Anticonvulsant activity in Albino Swiss CD-1 mouse assessed as inhibition of pentylenetetrazole-induced seizures by measuring time to peak effect at 100 mg/kg, ip administered up to 2 hrs prior to PTZ induction measured for 30 mins; type: functional
Cytochrome P450 2D6 = Cytochrome P450 2D6 (Homo sapiens, UniProt P10635); assay: Inhibition of human CYP2D6 assessed as reduction in luciferin-PPXE conversion to D-luciferin at 12.5 to 25 uM by luminescence assay; type: ADME; method in brief: as §2
Mus musculus [11] = assay: Anticonvulsant activity in Albino Swiss CD-1 mouse assessed as inhibition of pentylenetetrazole-induced seizures at 100 mg/kg, ip administered up to 2 hrs prior to PTZ induction measured after 30 mins relative to control; type: functional; parameters: scale not given: the % may be the effect or the level left
Mus musculus [12] = assay: Anticonvulsant activity in Albino Swiss CD-1 mouse assessed as protection against 6 Hz current-induced seizure at 100 mg/kg, ip pretreated up to 0.5 hrs followed by 6 Hz current induction for 3 secs relative to control; type: functional
Liver = assay: Drug level in human liver microsomes treated with 1-{1-[4-(3-Trifluoromethylphenyl)piperazin-1-yl]-3-methoxy-1-oxopropan-2-yl}pyrrolidine-2,5-dione preincubated for 5 mins followed by NADPH addition measured after 2 hrs by LC-MS method; type: ADME, microsome

Cytochrome P450 3A4, sequence (P08684 whole entry): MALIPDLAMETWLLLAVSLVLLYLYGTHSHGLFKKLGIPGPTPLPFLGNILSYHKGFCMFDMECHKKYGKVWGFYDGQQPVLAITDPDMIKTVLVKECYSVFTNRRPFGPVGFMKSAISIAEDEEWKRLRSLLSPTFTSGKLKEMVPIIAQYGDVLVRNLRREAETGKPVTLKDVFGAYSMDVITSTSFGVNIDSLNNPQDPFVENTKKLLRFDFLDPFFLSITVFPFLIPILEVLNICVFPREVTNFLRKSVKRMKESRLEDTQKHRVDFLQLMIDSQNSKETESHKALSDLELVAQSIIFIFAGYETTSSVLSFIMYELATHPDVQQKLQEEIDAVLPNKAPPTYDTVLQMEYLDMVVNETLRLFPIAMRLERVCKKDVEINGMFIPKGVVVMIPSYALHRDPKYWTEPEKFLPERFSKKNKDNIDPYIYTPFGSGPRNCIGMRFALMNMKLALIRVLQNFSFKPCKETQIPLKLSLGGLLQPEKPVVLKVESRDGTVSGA
Cytochrome P450 2D6, sequence (P10635 whole entry): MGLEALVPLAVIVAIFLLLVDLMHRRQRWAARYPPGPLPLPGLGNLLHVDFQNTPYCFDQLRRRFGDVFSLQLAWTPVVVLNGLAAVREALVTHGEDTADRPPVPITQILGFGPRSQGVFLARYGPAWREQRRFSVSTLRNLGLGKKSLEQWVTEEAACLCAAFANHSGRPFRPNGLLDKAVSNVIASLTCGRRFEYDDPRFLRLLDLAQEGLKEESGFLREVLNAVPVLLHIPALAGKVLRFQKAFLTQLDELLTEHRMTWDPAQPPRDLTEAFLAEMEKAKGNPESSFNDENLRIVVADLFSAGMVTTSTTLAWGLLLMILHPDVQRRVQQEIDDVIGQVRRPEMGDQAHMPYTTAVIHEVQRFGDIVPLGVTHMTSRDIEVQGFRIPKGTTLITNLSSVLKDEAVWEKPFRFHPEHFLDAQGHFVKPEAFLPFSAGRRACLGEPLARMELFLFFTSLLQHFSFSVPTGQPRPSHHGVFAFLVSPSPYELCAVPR

SMILES | ED50 (Mus musculus [1]) [mg/kg] | Time (Mus musculus [2]) [h] | ED50 (Mus musculus [3]) [mg/kg] | TD50 at 1 min [4] [mg/kg] | Ratio TD50/ED50 (Mus musculus [5]) | Activity (Mus musculus [6]) | Retention time [8] [min] | also measured
COC[C@@H](C(=O)N1CCN(c2ccc(C(F)(F)F)cc2)CC1)N1C(=O)CCC1=O | > 120 | 0.25 to 0.5 | 37.9 to 49.2 | 243 to 246 | 5 - 6.4 | – | – | –
COCC(C(=O)N1CCN(c2ccc(Cl)cc2)CC1)N1C(=O)CCC1=O (stereo not drawn) | – | 0.25 to 1 | 45.5 to 77 | 180 to 208 | 2.4 - 4.6 | <=75% | – | –
COCC(C(=O)N1CCN(c2cccc(C)c2)CC1)N1C(=O)CCC1=O (stereo not drawn) | – | 0.25 | 47.7 | 213 | 4.5 | <=75% | – | Activity (Mus musculus [7]): <=75%
COCC(C(=O)N1CCN(c2cccc(Cl)c2)CC1)N1C(=O)CCC1=O (stereo not drawn) | 79.7 to 87 | 0.25 to 0.5 | 26.1 to 32.7 | 192 to 226 | 6.9 - 7.3 | <=75% | 5.72 | Activity (Mus musculus [7]): <=75%; Ratio TD50/ED50 (Mus musculus [9]): 2.4 - 2.6; inhibition (INH) (Cytochrome P450 3A4): Not Active
COCC(C(=O)N1CCN(c2cccc(OC)c2)CC1)N1C(=O)CCC1=O (stereo not drawn) | – | 0.25 | > 100 | – | – | <=75% | – | –
CCC1(C)CC(=O)NC1=O (stereo not drawn) [ETHOSUXIMIDE] | > 500 | 0.25 | 222 | 722 | 3.2 | – | – | Time (Mus musculus [10]): 0.25 h
COCC(C(=O)N1CCN(c2ccc(F)cc2)CC1)N1C(=O)CCC1=O (stereo not drawn) | – | 0.25 | 71.4 | 306 | 4.3 | <=75% | – | –
COCC(C(=O)N1CCN(c2cccc(C(F)(F)F)c2)CC1)N1C(=O)CCC1=O (stereo not drawn) | – | – | – | – | – | <=75% | 6.08 | inhibition (INH) (Cytochrome P450 3A4): Not Active; inhibition (INH) (Cytochrome P450 2D6): Not Active; Activity (Mus musculus [11]): 50%
O=C(C(CO)N1C(=O)CCC1=O)N1CCN(c2ccc(C(F)(F)F)cc2)CC1 (stereo not drawn) | – | – | – | – | – | – | – | Efficacy (Mus musculus [12]): 50%
COCC(C(=O)N1C=CN(c2cccc(C(F)(F)F)c2)CC1)N1C(=O)CCC1=O (stereo not drawn) | – | – | – | – | – | – | 6.33 | Drug metabolism (Liver): Metabolite_Detected
